Assay results as given in ChEMBL document CHEMBL1131631, “Piperazinyl oxazolidinone antibacterial agents containing a pyridine, diazene, or triazene heteroaromatic ring” (1998).
Converted amounts (≈) assume the structure as drawn.

Tests used:
[1] = tested on: Enterococcus faecalis; assay: Minimum inhibitory concentration against Enterococcus faecalis UC9217; type: functional
How it was run: (§1)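 MIC in µg/mL. S. aureus UC 9213 is methicillin-susceptible, and S. aureus UC 6685 and S. epidermidis UC 12084 are methicillin-resistant. E. faecalis UC 9217 and S. pneumoniae UC 9912 were also tested.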

[2] = tested on: Mus musculus; assay: Compound was tested against Staphylococcus aureus UC9213 after po administration in mouse; type: functional
How it was run: (§2)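 Lethal systemic S. aureus infection in mice, with oral dosing. The ED50 is the dose in mg/kg body weight per dose that reduces mortality by 50%. The 95% confidence limits are −50% and +100% of the nominal value.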

[3] = tested on: Staphylococcus aureus; assay: Minimum inhibitory concentration against Staphylococcus aureus UC6685; type: functional; how it was run: as §1
[4] = tested on: Staphylococcus epidermidis; assay: Minimum inhibitory concentration against Staphylococcus epidermis UC12084; type: functional; how it was run: as §1
[5] = tested on: Streptococcus pneumoniae; assay: Minimum inhibitory concentration Streptococcus pneumoniae UC9912; type: functional; how it was run: as §1
[6] = tested on: Caco-2; assay: (§3) permeability assessment across a monolayer of caco-2 cells in absence of GSH in aqueous base.; type: functional, Homo sapiens
[7] = tested on: Caco-2; assay: (§4) permeability assessment across a monolayer of caco-2 cells in presence of GSH in aqueous base.; type: functional, Homo sapiens
[8] = tested on: Staphylococcus aureus; assay: Minimum inhibitory concentration against Staphylococcus aureus UC9213; type: functional; how it was run: as §1
[9] = tested on: Mus musculus; assay: compound was tested against Staphylococcus aureus UC9213 the eperezolid administered (PO) in mouse positive control expressed as ED50 values.
[10] = tested on: Caco-2; assay: (§5) permeability assessment across […]; type: functional, Homo sapiens
[11] = tested on: Staphylococcus aureus; assay: compound was tested against Staphylococcus aureus UC9213 the eperezolid administered positive control expressed as ED50 values.; type: functional
How it was run: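 Eperezolid was given orally in the same lethal systemic mouse S. aureus trial as the test agents. The ED50 is the mg/kg/dose that reduces mortality by 50%.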

[12] = tested on: Staphylococcus aureus; assay: compound was tested against Staphylococcus aureus UC9213 after po administration.; type: functional; how it was run: as §2
[13] = tested on: Caco-2; assay: as §3; type: functional
[14] = tested on: Caco-2; assay: as §4; type: functional
[15] = tested on: Caco-2; assay: as §5; type: functional
[16] = tested on: Caco-2; assay: as §5; type: functional; remark: listed apart in the source

| Structure (SMILES) | MIC [1] [µg/mL] | MIC [3] [µg/mL] | MIC [4] [µg/mL] | MIC [5] [µg/mL] | MIC [8] [µg/mL] | ED50 [2] [mg/kg] | [A] [6] [µM] | [A] [7] [µM] | ED50 [9] [mg/kg] | [EA] [10] [µM] | ED50 [11] [mg/kg] | ED50 [12] [mg/kg] | [A] [13] [µM] | [A] [14] [µM] | [EA] [15] [µM] | [EA] [16] [µM] |
| --- | --- | --- | --- | --- | --- | --- | --- | --- | --- | --- | --- | --- | --- | --- | --- | --- |
| CC(=O)NC[C@H]1CN(c2ccc(N3CCN(c4ccc5nc(C)c(C(C)=O)n5n4)CC3)c(F)c2)C(=O)O1 | 4 (≈ 7.85 µM) | 4 (≈ 7.85 µM) | 1 (≈ 1.96 µM) | 0.5 (≈ 0.981 µM) | 4 (≈ 7.85 µM) |  |  |  |  |  |  |  |  |  |  |  |
| CC(=O)NC[C@H]1CN(c2ccc(N3CCN(c4nc(C)cc(C)c4C#N)CC3)c(F)c2)C(=O)O1 | 4 (≈ 8.57 µM) | 4 (≈ 8.57 µM) | 2 (≈ 4.29 µM) | 1 (≈ 2.14 µM) | 4 (≈ 8.57 µM) |  |  |  |  |  |  |  |  |  |  |  |
| CC(=O)NC[C@H]1CN(c2ccc(N3CCN(c4c(Cl)c(Cl)nc(Cl)c4Cl)CC3)c(F)c2)C(=O)O1 | > 16 | > 16 | > 16 | > 16 | > 16 |  |  |  |  |  |  |  |  |  |  |  |
| CC(=O)NC[C@H]1CN(c2ccc(N3CCN(c4nnc(Cl)c(C)c4C)CC3)c(F)c2)C(=O)O1 | > 16 | > 16 | 4 (≈ 8.39 µM) | 2 (≈ 4.19 µM) | > 16 |  |  |  |  |  |  |  |  |  |  |  |
| CC(=O)NC[C@H]1CN(c2ccc(N3CCN(c4cc(NC(C)=O)c(Cl)nn4)CC3)c(F)c2)C(=O)O1 | > 16 | > 16 | 16 (≈ 31.6 µM) | 4 (≈ 7.91 µM) | > 16 |  |  |  |  |  |  |  |  |  |  |  |
| CC(=O)NC[C@H]1CN(c2ccc(N3CCN(c4c(F)c(F)nc(F)c4F)CC3)c(F)c2)C(=O)O1 | > 16 | > 16 | > 16 | 2 (≈ 4.12 µM) | > 16 |  |  |  |  |  |  |  |  |  |  |  |
| CC(=O)NC[C@H]1CN(c2ccc(N3CCN(c4cccnn4)CC3)c(F)c2)C(=O)O1 | 2 (≈ 4.83 µM) | 2 (≈ 4.83 µM) | 0.5 (≈ 1.21 µM) | 0.5 (≈ 1.21 µM) | 4 (≈ 9.65 µM) | 8.8 |  | 36 | 8.7 |  |  |  |  |  |  |  |

Second part, led by results:

| MIC [1] [µg/mL] | MIC [3] [µg/mL] | MIC [4] [µg/mL] | MIC [5] [µg/mL] | MIC [8] [µg/mL] | Structure (SMILES) | ED50 [2] [mg/kg] | [A] [6] [µM] | [A] [7] [µM] | ED50 [9] [mg/kg] | [EA] [10] [µM] | ED50 [11] [mg/kg] | ED50 [12] [mg/kg] | [A] [13] [µM] | [A] [14] [µM] | [EA] [15] [µM] | [EA] [16] [µM] |
| --- | --- | --- | --- | --- | --- | --- | --- | --- | --- | --- | --- | --- | --- | --- | --- | --- |
| 2 (≈ 4.84 µM) | 2 (≈ 4.84 µM) | 1 (≈ 2.42 µM) | 0.5 (≈ 1.21 µM) | 4 (≈ 9.67 µM) | CC(=O)NC[C@H]1CN(c2ccc(N3CCN(c4ccccn4)CC3)c(F)c2)C(=O)O1 | 11.2 | 37 | 37 | 6 |  |  |  |  |  |  |  |
| 2 (≈ 4.83 µM) | 2 (≈ 4.83 µM) | 0.5 (≈ 1.21 µM) | 0.5 (≈ 1.21 µM) | 2 (≈ 4.83 µM) | CC(=O)NC[C@H]1CN(c2ccc(N3CCN(c4ncccn4)CC3)c(F)c2)C(=O)O1 | 6 |  |  | 6.2 |  |  |  |  |  |  |  |
| 1 (≈ 2.41 µM) | 2 (≈ 4.83 µM) | 1 (≈ 2.41 µM) | 0.5 (≈ 1.21 µM) | 2 (≈ 4.83 µM) | CC(=O)NC[C@H]1CN(c2ccc(N3CCN(c4ccncn4)CC3)c(F)c2)C(=O)O1 | 4.4 | 40 | 40 | 1.8 | 50 |  |  |  |  |  |  |
| 1 (≈ 2.23 µM) | 1 (≈ 2.23 µM) | 0.5 (≈ 1.11 µM) | 0.5 (≈ 1.11 µM) | 2 (≈ 4.46 µM) | CC(=O)NC[C@H]1CN(c2ccc(N3CCN(c4cncc(Cl)n4)CC3)c(F)c2)C(=O)O1 |  |  |  |  |  | 3.2 | > 20 |  |  |  |  |
| 2 (≈ 4.14 µM) | 2 (≈ 4.14 µM) | 1 (≈ 2.07 µM) | 0.5 (≈ 1.03 µM) | 2 (≈ 4.14 µM) | CC(=O)NC[C@H]1CN(c2ccc(N3CCN(c4cnnc(Cl)c4Cl)CC3)c(F)c2)C(=O)O1 |  |  |  |  |  | 3.2 | > 20 | 34 | 34 | 50 | 0 |
| 2 (≈ 4.64 µM) | 2 (≈ 4.64 µM) | 1 (≈ 2.32 µM) | 0.5 (≈ 1.16 µM) | 2 (≈ 4.64 µM) | CC(=O)NC[C@H]1CN(c2ccc(N3CCN(c4cccc(F)n4)CC3)c(F)c2)C(=O)O1 |  |  |  |  |  |  |  |  |  |  |  |
| 1 (≈ 2.28 µM) | 1 (≈ 2.28 µM) | 1 (≈ 2.28 µM) | 0.5 (≈ 1.14 µM) | 1 (≈ 2.28 µM) | CC(=O)NC[C@H]1CN(c2ccc(N3CCN(c4cc(C#N)ccn4)CC3)c(F)c2)C(=O)O1 |  |  |  |  |  |  |  |  |  |  |  |
| 2 (≈ 4.5 µM) | 4 (≈ 9 µM) | 1 (≈ 2.25 µM) | < 0.5 | 8 (≈ 18 µM) | CC(=O)NC[C@H]1CN(c2ccc(N3CCN(c4cc(N)nc(N)n4)CC3)c(F)c2)C(=O)O1 |  |  |  |  |  |  |  |  |  |  |  |
| 2 (≈ 4.67 µM) | 2 (≈ 4.67 µM) | 1 (≈ 2.33 µM) | 0.5 (≈ 1.17 µM) | 4 (≈ 9.34 µM) | CC(=O)NC[C@H]1CN(c2ccc(N3CCN(c4ccc(C)nn4)CC3)c(F)c2)C(=O)O1 | 6.3 |  |  | 8.7 |  |  |  |  |  |  |  |
